A selection: hits, their analogues and other compounds. The true share with any hit is near 0.68%.
Pf gamet viab: kills late stage P. falciparum gametocytes. P. falciparum stage V gametocytes, ATP luminescence, 24 h. inhibition, % at 10.9 µM. 0.065% of 150,000 active;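 active means inhibition above the mean plus 3 SD of compounds within the control limits, set per campaign, cut at about 38% in these data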;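 further: 0% = DMSO wells and 100% = medium only without gametocytes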
TNAP act hi DEA: TNAP (human) activation, high acceptor; P05186; purified TNAP, CDP-star luminescence, 1 M DEA, 30 min; hits give high values; 0 = EDTA background, 1 = DMSO-only activity; activation factor at 20 µM; 200,000 tested, under 10 active; AID 1136;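 active means activation factor at least 2 at 20 µM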
Target sequence (P05186 whole entry, looked up): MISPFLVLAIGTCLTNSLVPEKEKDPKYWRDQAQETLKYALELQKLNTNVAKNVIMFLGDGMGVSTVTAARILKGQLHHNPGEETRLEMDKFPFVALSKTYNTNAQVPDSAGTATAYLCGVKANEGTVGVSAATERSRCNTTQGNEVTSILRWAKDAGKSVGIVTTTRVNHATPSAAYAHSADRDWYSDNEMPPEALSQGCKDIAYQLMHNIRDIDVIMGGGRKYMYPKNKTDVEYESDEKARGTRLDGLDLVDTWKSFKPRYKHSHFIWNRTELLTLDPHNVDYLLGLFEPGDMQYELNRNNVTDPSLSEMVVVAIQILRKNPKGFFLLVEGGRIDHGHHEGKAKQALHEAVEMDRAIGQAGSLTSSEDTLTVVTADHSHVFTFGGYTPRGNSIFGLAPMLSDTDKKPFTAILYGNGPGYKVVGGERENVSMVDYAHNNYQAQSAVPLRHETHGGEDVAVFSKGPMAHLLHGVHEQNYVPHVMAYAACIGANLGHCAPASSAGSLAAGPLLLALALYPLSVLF
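Test system – human TNAP · Doses – 20 µM single point · Incubation – 30 min, room temperature · Signal – luminescent substrate turnover signal · Read-out basis – activation factor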
Efa HMGR inh: blocks class II HMG-CoA reductase of Enterococcus faecalis; inhibition, % at 10 µM; 0.41% of 190,000 active; purified E. faecalis HMGR, NADPH absorbance 340 nm kinetic;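 active means inhibition above a set limit, the median over all tested compounds plus 3 SD, cut at about 9.5% in these data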;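 further: enzyme runs in reverse so mevalonate oxidation gives rising NADPH absorbance; 0% = complete reaction with DMSO and 100% = background rate lacking mevalonate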
Furin inh: blocks human furin protease activity. 0.061% of 220,000 active. purified furin, fluorogenic substrate cleavage. AID 463115. inhibition, % at 20 µM or 30 µM; in the data active means inhibition above about 25%
TNAP inh noacc: inhibitors of human TNAP without phosphate acceptor; P05186; purified TNAP, CDP-star luminescence, 30 min; inhibition, % at 20 µM; 0.26% of 200,000 active; AID 1012;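 active means tissue-nonspecific alkaline phosphatase inhibition above about 50% at 20 µM in the single-dose screen, limit read from the data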;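 further: 0% = DMSO negative control and 100% = EDTA positive control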
TNAP inh hiacc: TNAP (human) inhibition, high acceptor | inhibition, % at 20 µM | 0.03% of 200,000 active | purified TNAP, CDP-star luminescence, 1 M DEA | P05186;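 active means over 50% inhibition of tissue-nonspecific alkaline phosphatase at 20 µM in the single-dose screen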;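 further: plate controls were DMSO wells for no effect and EDTA-quenched wells as full inhibition for full effect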
Starred values were filed as active, the others as inactive; nt = no result given.

SMILES	Pf gamet viab	TNAP act hi DEA	Efa HMGR inh	Furin inh	TNAP inh noacc	TNAP inh hiacc
Nc1nn2cc(-c3ccccc3)nc2c2ccccc12	-2	1	11*	-27	-16	-5
CCC(C)(C)C(=O)Nc1cc([N+](=O)[O-])ccc1Cl	14	1	0	-21	-20	1
COc1ccc(NC(=O)CN(C)CC(=O)Nc2ccc3c(c2)CCC3)cc1	-4	1	-2	8	0	-1
COc1ccc(S(=O)(=O)Nc2cccc3c2O[C@H](CN(C)C(=O)NC(C)C)[C@@H](C)CN([C@H](C)CO)C3=O)cc1	-16	nt	nt	nt	nt	nt
CCCCN1C2=NC(c3ccccc3)CN2c2ccccc21 (centres undefined)	12	nt	nt	nt	nt	nt
O=C(O)/C=C/c1ccc(O)c(O)c1	nt	1	1	-4	55*	-4
CCn1nc(C)c(CNC(=O)Nc2ccc3c(c2)OCO3)c1C	-8	1	2	-22	-7	0
Cc1[nH]n(S(=O)(=O)Cc2ccccc2)c(=O)c1N=Nc1ccccc1Cl	4	0.9	10*	-28	22	11
CC1(C(=O)CSc2n[nH]c(-c3ccccc3Cl)n2)CCC(=O)O1 (centres undefined)	nt	1	-1	-8	54*	-4
COc1ccc(-c2noc(CSc3nnc(Cc4ccccc4)n3-c3ccc(Cl)cc3)n2)cc1	-18	1	-6	-3	-1	-2
O=C(Oc1ccc(C(=S)N2CCOCC2)cc1)c1cccc(Cl)c1	15	nt	nt	nt	nt	nt
Fc1ccc(-n2nnc(-c3nccs3)n2)cc1	15	1.1	-2	-34	-5	-6
CC(C)(C)NS(=O)(=O)c1ccc(NC(=O)C2CCCCC2)cc1	-17	1	-1	-18	-7	-5
COc1ccc(S(=O)(=O)Nc2ccc(O)c(Sc3ncn[nH]3)c2)cc1	nt	0.9	-5	-19	79*	5
COCCCNC(=O)Cn1c(=O)n(CCCCCC(=O)NCc2ccc3c(c2)OCO3)c(=O)c2sccc21	-31	1	-6	-5	-5	-5
O=C(O)c1cc(-c2ccc(N3CCOCC3)cc2)nn1-c1ccccc1Cl	-9	1	21*	-29	-9	-2
COc1ccc(Cl)cc1NC(=S)NCCSc1ccc(C)cc1	11	1	1	-7	-84	-3
O=C(CCN1C(=O)/C(=C/c2cccs2)SC1=S)Nc1ccccn1	-7	0.9	-4	-12	5	5
COc1ccc(OC)c(S(=O)(=O)Nc2cnc3ccccc3c2)c1	nt	0.2	-1	-17	94*	82*
NNC(=O)COc1ccc(C(F)(F)F)cc1	17	1	-1	-19	-7	-2
C=CCn1c(C)csc1=Nc1ccccc1C	nt	1	-5	-4	-6	-2
Cc1cc2ncn(S(=O)(=O)N3CCCCC3)c2cc1C	nt	1	-7	-19	0	1
COc1ccc(C(=O)NCCN2CCCC2)cc1OC	-5	1.1	4	-24	-8	-5
Cc1c(NC(=O)c2ccc(Cl)c(S(=O)(=O)N3CCOCC3)c2)c(=O)n(-c2ccccc2)n1C	nt	1.1	-2	30*	-14	-5
O=C(Nc1ccccc1N1CCOCC1)c1cccnc1	-4	1	10*	-26	-8	1
SMILES	Pf gamet viab	TNAP act hi DEA	Efa HMGR inh	Furin inh	TNAP inh noacc	TNAP inh hiacc
COc1ccc(C(=NNc2ccccc2C(=O)O)c2ccc(OC)cc2)cc1	53*	1	0	-18	-10	-1
CC1CCCC(NC(=O)COC(=O)c2cc(S(=O)(=O)N3CCCCC3)ccc2N2CCOCC2)C1C (centres undefined)	11	1.1	-6	4	-9	-9
NC(=O)C[C@H](N)c1cn([C@@H](CC(N)=O)C(=O)N2CCNCC2)nn1	10	nt	nt	nt	nt	nt
COc1ccc(C)cc1S(=O)(=O)Nc1cccnc1	11	0.4	-1	-28	85*	64*
CCOC(=O)c1c(C)[nH]c(C)c1C(=O)CSc1nncs1	4	1.1	10*	3	-6	-6
Cc1cccc(NC(=O)c2ccc(-c3ccccc3[N+](=O)[O-])o2)c1	-16	1	10*	-26	4	1
NNc1ncnc2sc3c(c12)CCC3	9	1	1	-24	88*	0
CCC(OC(=O)C1=Cc2ccccc2OC1)C(=O)NCc1ccco1 (centres undefined)	1	1	12*	-26	-4	-1
Cc1nn(-c2ccccc2)c(C)c1/C=N/NC(=O)c1cc(-c2ccc(Cl)s2)[nH]n1	nt	0.9	3	-15	67*	7
O=C1c2ccccc2NC(c2ccc(Cl)cc2Cl)N1O (centres undefined)	nt	1.1	15*	-12	-8	-7
CN(Cc1ccccc1)c1nc(N)nc(Cl)c1C=O	-14	1	14*	-25	-14	-1
CCOc1ccc(N2C(=O)CC(SCCN)C2=O)cc1 (centres undefined)	-7	1	-1	-18	10	-2
COc1cc(OC)nc(NC(=O)NS(=O)(=O)c2ccc(F)cc2)n1	-14	1	0	-22	-12	-5
Cc1ccccc1C(=O)NC(C)C(c1cccs1)N1CCOCC1 (centres undefined)	nt	1	-7	-31	-6	-2
CC(/C=C/c1ccccc1)=N\NC(=O)c1cc(C)[nH]n1	-13	1	-9	-6	-143	-5
Cc1cccc(N2CCN(C(=O)Cc3ccc(-n4c(=O)[nH]c5ccsc5c4=O)cc3)CC2)c1C	-21	1	-4	-17	-4	3
COc1ccnc(N=CNOCc2ccc(Cl)cc2)c1C#N	-14	nt	nt	-28	nt	nt
Fc1ccc(-c2csc3[n+]2CCS3)cc1	nt	1.1	17*	-1	-14	-5
O=C(c1ccccc1SCc1ccc(F)cc1)N1CCOCC1	-3	1	-5	-3	-5	-4
O=C(O)c1ccc(N2C(=O)/C(=C/C=C/c3ccccc3)SC2=S)cc1	15	1	0	-21	6	-4
Cc1cccc(NNC(N)=S)c1C	-12	1	10*	-23	2	1

Screening data as filed in PubChem BioAssay.
